Data taken from ChEMBL document CHEMBL1156026, “Design and synthesis of pyridazinone-based 5-HT(2C) agonists” (Bioorg Med Chem Lett, 2009).

How the values were obtained:
[1] = target: T1, 5-hydroxytryptamine receptor 2C (Homo sapiens, UniProt P28335); assay: (§1) Agonist activity at human recombinant 5HT2C receptor expressed in CHOK1 cells assessed as induction of calcium mobilization by FLIPR assay; assay type: functional, cell-based, CHO-K1
T1 sequence (P28335 whole entry): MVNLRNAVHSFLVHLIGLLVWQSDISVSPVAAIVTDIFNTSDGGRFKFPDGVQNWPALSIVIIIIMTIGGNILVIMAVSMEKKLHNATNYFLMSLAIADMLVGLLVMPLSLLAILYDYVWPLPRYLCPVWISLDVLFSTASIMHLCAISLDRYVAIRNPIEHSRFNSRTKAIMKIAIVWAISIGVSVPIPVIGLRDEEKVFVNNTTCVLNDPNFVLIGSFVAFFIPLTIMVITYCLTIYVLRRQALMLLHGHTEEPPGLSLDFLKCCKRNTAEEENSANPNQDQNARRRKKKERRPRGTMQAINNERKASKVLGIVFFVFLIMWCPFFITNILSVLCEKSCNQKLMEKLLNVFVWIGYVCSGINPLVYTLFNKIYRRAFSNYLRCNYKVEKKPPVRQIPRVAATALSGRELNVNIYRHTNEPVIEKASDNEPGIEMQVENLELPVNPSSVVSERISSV

[2] = target: T2, 5-hydroxytryptamine receptor 2C (Homo sapiens) (UniProt P28335); assay: as §1; assay type: functional, cell-based; conditions: CHO-K1
T2 sequence (whole entry): T1 sequence (P28335 whole entry)

[3] = target: 5-hydroxytryptamine receptor 2A (Homo sapiens, UniProt P28223); assay: Agonist activity at human recombinant 5HT2A receptor expressed in Swiss mouse 3T3 cells assessed as induction of calcium mobilization by FLIPR assay; assay type: functional, cell-based; conditions: for Emax: NIH3T3
[4] = target: 5-hydroxytryptamine receptor 2B (Homo sapiens, UniProt P41595); assay: Agonist activity at human recombinant 5HT2B receptor expressed in Swiss mouse 3T3 cells assessed as induction of calcium mobilization by FLIPR assay; assay type: functional, cell-based; conditions: for Emax: NIH3T3
[5] = target: T1, 5-hydroxytryptamine receptor 2C; assay: Displacement of [3H]meselurgine from human recombinant 5HT2C receptor expressed in Swiss mouse 3T3 cells by SPA; assay type: cell-based
Procedure, shortened: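 Competition binding against [3H]-meselurgine at the human 5-HT2C receptor, read by scintillation proximity assay, using membrane preparations made from Swiss 3T3 cells expressing the recombinant receptor.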

[6] = Efflux ratio of permeability across MDCK cell membrane; assay type: ADME, cell-based, Canis lupus familiaris; conditions: dog
[7] = Lipophilicity, log D at pH 7.4; assay type: physicochemical; conditions: buffer
[8] = Metabolic stability in human liver microsomes; assay type: ADME, Microsome; conditions: read-out: Stability
[9] = target: 5-hydroxytryptamine receptor 6 (Homo sapiens) (UniProt P50406); assay: Binding affinity to human 5HT6 receptor
Canis familiaris [10] = assay: Increase in urethral pressure in continuous iv dosed dog model of stress urinary incontinence; assay type: functional, Canis lupus familiaris, Urethra
Canis familiaris [11] = assay: Plasma concentration in continuous iv dosed dog; assay type: ADME, organism-based, Canis lupus familiaris; conditions: in vivo
[12] = target: GABA-A receptor; agonist GABA site (Homo sapiens) (UniProt P14867+P47870+P28472+P48169+P34903+P18505+P47869+P31644+Q16445); assay: Binding affinity to human GABAA receptor; assay type: protein-complex assay
[13] = target: 5-hydroxytryptamine receptor 1D (Homo sapiens) (UniProt P28221); assay: Binding affinity to human 5HT1D receptor
[14] = target: 5-hydroxytryptamine receptor 1B (Homo sapiens) (UniProt P28222); assay: Binding affinity to human 5HT1B receptor
[15] = target: T3, B2 bradykinin receptor (Homo sapiens) (UniProt P30411); assay: Binding affinity to human bradykinin B2 receptor
T3 sequence (whole entry): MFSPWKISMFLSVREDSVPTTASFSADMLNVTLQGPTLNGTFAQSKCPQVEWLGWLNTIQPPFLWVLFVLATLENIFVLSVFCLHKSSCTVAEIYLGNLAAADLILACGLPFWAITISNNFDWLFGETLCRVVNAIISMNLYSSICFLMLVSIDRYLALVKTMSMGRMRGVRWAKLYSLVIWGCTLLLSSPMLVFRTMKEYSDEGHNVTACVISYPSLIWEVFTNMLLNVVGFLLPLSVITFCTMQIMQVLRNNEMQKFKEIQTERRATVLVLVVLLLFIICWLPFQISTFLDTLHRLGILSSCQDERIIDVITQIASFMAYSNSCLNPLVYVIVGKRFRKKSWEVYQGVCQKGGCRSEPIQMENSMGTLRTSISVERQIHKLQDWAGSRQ

5-hydroxytryptamine receptor 2B, sequence (P41595 whole entry): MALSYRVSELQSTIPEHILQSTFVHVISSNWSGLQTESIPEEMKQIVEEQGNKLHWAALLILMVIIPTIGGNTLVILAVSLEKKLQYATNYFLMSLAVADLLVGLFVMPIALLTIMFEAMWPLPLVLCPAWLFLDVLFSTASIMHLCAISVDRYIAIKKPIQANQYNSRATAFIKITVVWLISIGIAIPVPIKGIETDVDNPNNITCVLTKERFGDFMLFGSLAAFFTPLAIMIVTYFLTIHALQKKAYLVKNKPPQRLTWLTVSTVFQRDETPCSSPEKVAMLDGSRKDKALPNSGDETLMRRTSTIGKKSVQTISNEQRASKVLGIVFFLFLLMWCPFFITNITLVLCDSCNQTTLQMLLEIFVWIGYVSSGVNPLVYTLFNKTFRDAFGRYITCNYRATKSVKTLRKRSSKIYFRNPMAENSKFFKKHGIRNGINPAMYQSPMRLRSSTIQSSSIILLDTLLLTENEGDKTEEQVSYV
5-hydroxytryptamine receptor 2A, sequence (P28223 whole entry): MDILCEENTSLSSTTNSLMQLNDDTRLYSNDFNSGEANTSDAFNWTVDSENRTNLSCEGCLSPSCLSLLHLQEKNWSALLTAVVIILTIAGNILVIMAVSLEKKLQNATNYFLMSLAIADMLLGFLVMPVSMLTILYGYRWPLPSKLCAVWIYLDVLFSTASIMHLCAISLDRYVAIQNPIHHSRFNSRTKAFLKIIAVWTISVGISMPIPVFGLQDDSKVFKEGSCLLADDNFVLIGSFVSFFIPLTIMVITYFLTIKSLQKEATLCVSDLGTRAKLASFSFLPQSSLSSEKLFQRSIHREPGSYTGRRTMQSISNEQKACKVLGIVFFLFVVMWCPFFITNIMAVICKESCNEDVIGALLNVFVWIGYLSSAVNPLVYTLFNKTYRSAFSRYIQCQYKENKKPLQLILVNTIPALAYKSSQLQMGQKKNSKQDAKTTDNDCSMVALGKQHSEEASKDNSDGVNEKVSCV
5-hydroxytryptamine receptor 6 (Homo sapiens), sequence (P50406 whole entry): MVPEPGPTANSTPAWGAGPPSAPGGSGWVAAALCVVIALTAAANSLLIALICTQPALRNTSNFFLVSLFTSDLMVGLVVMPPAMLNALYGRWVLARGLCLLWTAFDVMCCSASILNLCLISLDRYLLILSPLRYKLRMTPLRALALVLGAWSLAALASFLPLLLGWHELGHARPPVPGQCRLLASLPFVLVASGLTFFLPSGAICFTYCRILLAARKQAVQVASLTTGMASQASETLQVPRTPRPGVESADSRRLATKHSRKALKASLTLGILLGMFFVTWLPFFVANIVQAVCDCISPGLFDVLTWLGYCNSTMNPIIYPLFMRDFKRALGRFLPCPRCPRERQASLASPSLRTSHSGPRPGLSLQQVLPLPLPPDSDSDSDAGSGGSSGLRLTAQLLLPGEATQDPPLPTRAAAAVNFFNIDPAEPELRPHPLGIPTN
5-hydroxytryptamine receptor 1D (Homo sapiens), sequence (P28221 whole entry): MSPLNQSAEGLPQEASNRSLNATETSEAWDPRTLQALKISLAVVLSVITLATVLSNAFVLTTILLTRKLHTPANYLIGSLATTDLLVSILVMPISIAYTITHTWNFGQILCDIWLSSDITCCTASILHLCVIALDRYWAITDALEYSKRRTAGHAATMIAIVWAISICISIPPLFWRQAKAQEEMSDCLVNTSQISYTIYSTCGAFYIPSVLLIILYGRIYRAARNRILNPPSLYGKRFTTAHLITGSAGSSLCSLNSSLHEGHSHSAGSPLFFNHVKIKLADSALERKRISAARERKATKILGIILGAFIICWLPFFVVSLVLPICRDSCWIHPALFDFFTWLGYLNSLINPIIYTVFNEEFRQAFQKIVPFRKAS
5-hydroxytryptamine receptor 1B (Homo sapiens), sequence (P28222 whole entry): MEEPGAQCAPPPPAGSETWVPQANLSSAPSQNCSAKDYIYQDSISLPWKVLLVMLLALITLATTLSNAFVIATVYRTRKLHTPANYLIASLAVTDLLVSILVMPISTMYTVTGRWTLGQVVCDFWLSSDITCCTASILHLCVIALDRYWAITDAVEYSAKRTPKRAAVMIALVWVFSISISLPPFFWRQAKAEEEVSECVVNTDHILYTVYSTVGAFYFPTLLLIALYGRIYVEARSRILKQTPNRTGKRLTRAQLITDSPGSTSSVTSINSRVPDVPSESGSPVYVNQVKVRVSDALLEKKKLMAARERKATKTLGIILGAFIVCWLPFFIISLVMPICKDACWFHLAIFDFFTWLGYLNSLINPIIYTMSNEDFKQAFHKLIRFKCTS

O=c1ccc(N2CCNCC2)nn1CCOc1ccc(Cl)cc1
EC50 [1]: > 10000 nM

C[C@H](COc1ccccc1Cl)n1nc(N2CCNCC2)ccc1=O
EC50 [1]: > 1920 nM
Emax [2]: 55%

C[C@H]1CNCCN1c1ccc(=O)n(CCOc2ccccc2Cl)n1
EC50 [1]: > 10000 nM

COc1ccccc1OCCn1nc(N2CCNCC2)ccc1=O
EC50 [1]: > 10000 nM

Clc1cccc(N2CCNCC2)c1
Emax [3]: 58%

C[C@H]1CN(c2ccc(=O)n(CCOc3ccccc3Cl)n2)CCN1
EC50 [1]: > 10000 nM

Cc1ccccc1OCCn1nc(N2CCNCC2)ccc1=O
EC50 [1]: > 4550 nM
Emax [2]: 36%

CC[C@@H]1CNCCN1c1ccc(=O)n(CCOc2ccccc2Cl)n1
EC50 [1]: 407 nM
Emax [2]: 41%

C[C@@H](COc1ccccc1Cl)n1nc(N2CCNCC2)ccc1=O
EC50 [4]: 506 nM
Emax [4]: 30%
EC50 [3]: 65 nM
Emax [3]: 69%
Ki [5]: 728 nM
EC50 [1]: 25 nM
Emax [2]: 77%

O=c1c2c(c(N3CCNCC3)nn1CCOc1ccccc1Cl)CCC2
EC50 [1]: > 10000 nM

C[C@@H]1CNCCN1c1ccc(=O)n(CCOc2ccccc2Cl)n1
EC50 [4]: > 10000 nM
EC50 [3]: 114 nM
Emax [3]: 42%
efflux ratio [6]: 6
Ki [5]: 325 nM
logD [7]: 0.9
microsomal CLint [8]: 9.8 µL/min/mg
EC50 [1]: 25 nM
Emax [2]: 51%

O=c1ccc(N2CCNCC2)nn1CCOc1ccccc1Br
EC50 [1]: 101 nM
Emax [2]: 34%

O=CC1CNCCN1c1ccc(=O)n(CCOc2ccccc2Cl)n1 (stereo not given)
EC50 [1]: > 9980 nM

O=c1ccc(N2CCNCC2)nn1CCOc1cccc(Cl)c1Cl
EC50 [1]: > 2130 nM

C[C@@H](Cn1nc(N2CCNCC2)ccc1=O)Oc1ccccc1Cl
EC50 [1]: 360 nM
Emax [2]: 87%

O=c1ccc(N2CCNCC2)nn1CCOc1ccccc1
EC50 [1]: > 10000 nM

Cc1cc(N2CCNCC2)nn(CCOc2ccccc2Cl)c1=O
EC50 [1]: > 10000 nM

Clc1ccccc1CCOc1cncc(N2CCNCC2)n1
EC50 [4]: 187 nM
Emax [4]: 42%
EC50 [3]: 308 nM
Emax [3]: 56%
efflux ratio [6]: 2
logD [7]: 2.2
microsomal CLint [8]: 94 µL/min/mg
EC50 [1]: 10 nM
Emax [2]: 69%

N#Cc1ccccc1OCCn1nc(N2CCNCC2)ccc1=O
EC50 [1]: 114 nM
Emax [2]: 69%

C[C@H](Cn1nc(N2CCNCC2)ccc1=O)Oc1ccccc1Cl
EC50 [1]: 858 nM
Emax [2]: 53%

C[C@@H]1CNCCN1c1ccc(=O)n(CCOc2ccccc2C(F)(F)F)n1
Activity [9]: < 1000 nM
Activity (Canis familiaris [10]): >20%
EC50 [4]: > 2610 nM
EC50 [3]: 41 nM
Emax [3]: 61%
concentration (Canis familiaris [11]): 52 nM
Activity [12]: < 1000 nM
Ki [5]: 89 nM
Activity [13]: < 1000 nM
Activity [14]: < 1000 nM
Activity [15]: < 1000 nM
EC50 [1]: 11 nM
Emax [2]: 51%

Cc1cc(=O)n(CCOc2ccccc2Cl)nc1N1CCNCC1
EC50 [1]: 510 nM
Emax [2]: 31%

O=c1ccc(N2CCNCC2)nn1CCOc1cccc(Cl)c1
EC50 [1]: > 10000 nM

O=c1ccc(N2CCNCC2)nn1CCOc1ccccc1C(F)(F)F
EC50 [4]: > 10000 nM
EC50 [3]: 1090 nM
Emax [3]: 49%
Ki [5]: 424 nM
EC50 [1]: 47 nM
Emax [2]: 45%

O=c1ccc(N2CCNCC2)nn1CCOc1ccccc1Cl
EC50 [4]: > 10000 nM
EC50 [3]: 254 nM
Emax [3]: 41%
efflux ratio [6]: 5
Ki [5]: 1600 nM
logD [7]: 0.6
microsomal CLint [8]: < 7 µL/min/mg
EC50 [1]: 164 nM
Emax [2]: 58%
